Assay [1] addresses T1, Cannabinoid receptor 1 (Homo sapiens, UniProt P21554). In words: Displacement of [3H]CP-55940 from CB1 receptor (unknown origin) at 1 uM by competitive binding assay.
Assay [2] has as its target T2, Cannabinoid receptor 2 (Homo sapiens, UniProt P34972). In words: Displacement of [3H]CP-55940 from CB2 receptor (unknown origin) at 1 uM by competitive binding assay.
Assay [3] deals with T2, Cannabinoid receptor 2. In words: Inverse agonist activity at human CB2 receptor expressed in CHO cell membrane assessed as reduction in GTPgammaS binding at 10 uM by [35S]GTP-gammaS binding assay. The class given is functional, cell membranes. A digest of the protocol:
(§1)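 [35S]GTPγS binding in CHO-hCB1 membranes (hCB1R) or CHO-hCB2 membranes (hCB2R). A single 10 μM concentration of ligand was tested for change in [35S]GTPγS binding relative to basal. Agonism was read as a rise above basal, inverse agonism as a fall below basal, and neutral activity as no significant change.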

For assay [4], the species on record is Homo sapiens. In words: Selectivity index, ratio of Ki for CB1 receptor (unknown origin) to Ki for CB2 receptor (unknown origin) by competitive binding assay.
For assay [5], the target named is T2, Cannabinoid receptor 2. In words: Neutral antagonist activity at human CB2 receptor expressed in CHO cell membrane at 10 uM by [35S]GTP-gammaS binding assay. The class given is cell membranes. To be noted: filed as antagonist. A digest of the protocol:
as §1
Background: GTPγS is a poorly hydrolysed GTP analogue; its binding reports G protein activation.

The target of assay [6] is T2, Cannabinoid receptor 2. Put plainly: Displacement of [3H]CP-55940 from CB2 receptor (unknown origin) by competitive binding assay. A general note: Displacement assays read how much labelled ligand stays bound in the presence of the test substance.
Assay [7] has as its target T1, Cannabinoid receptor 1. In words: Displacement of [3H]CP-55940 from CB1 receptor (unknown origin) by competitive binding assay.
The target of assay [8] is T1, Cannabinoid receptor 1. In words: Inverse agonist activity at human CB1 receptor expressed in CHO cell membrane assessed as reduction in GTPgammaS binding at 10 uM by [35S]GTP-gammaS binding assay. It counts as functional, cell membranes. A digest of the protocol:
as §1

Assay [9] deals with T1, Cannabinoid receptor 1. Put plainly: Binding affinity to human CB1 receptor expressed in CHO cell membrane at 10 uM by [35S]GTP-gammaS binding assay. It counts as cell membranes. A digest of the protocol: as §1
Assay [10] deals with T2, Cannabinoid receptor 2. Put plainly: Binding affinity to human CB2 receptor expressed in CHO cell membrane at 10 uM by [35S]GTP-gammaS binding assay. It counts as cell membranes. A digest of the protocol: as §1
Assay [11] addresses T1, Cannabinoid receptor 1. In words: Neutral antagonist activity at human CB1 receptor expressed in CHO cell membrane at 10 uM by [35S]GTP-gammaS binding assay. The conditions noted are these: filed as antagonist. It counts as cell membranes. The method, boiled down: as §1
Assay [12] addresses T2, Cannabinoid receptor 2. Put plainly: Agonist activity at human CB2 receptor expressed in CHO cell membrane assessed as increase in GTPgammaS binding at 10 uM by [35S]GTP-gammaS binding assay. The class given is functional, cell membranes. A digest of the protocol: as §1
Assay [13] has as its target T1, Cannabinoid receptor 1. Put plainly: Agonist activity at human CB1 receptor expressed in CHO cell membrane assessed as increase in GTPgammaS binding at 10 uM by [35S]GTP-gammaS binding assay. It counts as functional, cell membranes. A digest of the protocol:
as §1

The source made the active and inactive calls. The calls are words filed in the database; no cut-off is given here.

Data on 13 compounds can be found in ChEMBL document CHEMBL4699478, “7-Azaindolequinuclidinones (7-AIQD): A novel class of cannabinoid 1 (CB1) and cannabinoid 2 (CB2) receptor ligands” (Bioorg Med Chem Lett, 2020).

Broadly, the inhibition is the share of the control response that was lost under treatment. As usually defined, the Ki is the equilibrium dissociation constant of an inhibitor or competing ligand from its target. Higher therefore signals weaker binding.

T1 sequence (P21554 whole entry): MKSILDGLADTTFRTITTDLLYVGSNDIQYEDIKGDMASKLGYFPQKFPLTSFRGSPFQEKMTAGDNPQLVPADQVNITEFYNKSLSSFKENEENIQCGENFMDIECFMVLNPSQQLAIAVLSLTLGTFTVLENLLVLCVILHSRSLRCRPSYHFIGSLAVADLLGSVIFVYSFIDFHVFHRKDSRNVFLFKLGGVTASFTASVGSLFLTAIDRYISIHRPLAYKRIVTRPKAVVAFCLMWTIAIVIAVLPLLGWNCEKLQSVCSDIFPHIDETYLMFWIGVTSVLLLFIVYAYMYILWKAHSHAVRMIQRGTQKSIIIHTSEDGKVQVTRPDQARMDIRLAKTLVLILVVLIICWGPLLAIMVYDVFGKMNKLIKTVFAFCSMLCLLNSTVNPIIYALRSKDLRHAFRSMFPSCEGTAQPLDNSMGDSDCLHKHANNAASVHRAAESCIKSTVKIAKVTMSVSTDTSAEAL
T2 sequence (P34972 whole entry): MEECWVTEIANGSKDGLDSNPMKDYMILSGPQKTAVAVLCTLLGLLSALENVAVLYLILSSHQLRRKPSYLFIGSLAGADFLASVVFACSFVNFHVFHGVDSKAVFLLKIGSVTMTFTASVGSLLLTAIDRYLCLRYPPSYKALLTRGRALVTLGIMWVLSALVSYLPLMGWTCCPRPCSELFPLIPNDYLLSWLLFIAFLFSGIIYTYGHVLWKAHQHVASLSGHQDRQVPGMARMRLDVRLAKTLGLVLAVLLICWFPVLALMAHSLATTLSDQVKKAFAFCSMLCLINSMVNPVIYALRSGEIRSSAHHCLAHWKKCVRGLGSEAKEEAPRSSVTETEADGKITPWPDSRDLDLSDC

For `OC1/C(=C/c2cn(Cc3ccc(Cl)cc3)c3ncccc23)N2CCC1CC2` (racemic), the figures for the inhibition in [1] and in assay [2] were 58.2% and 58.5%, respectively.

For the compound `N#Cc1ccc(Cn2cc(/C=C3/C(=O)C4CCN3CC4)c3cccnc32)cc1`, the figures for the inhibition in assay [1] and in [2] were 55.7% and 64.1%, respectively.

Take `COc1ccc(C(=O)c2c(C)n(CCN3CCOCC3)c3cc(I)ccc23)cc1`: the outcome in assay [3] (filed as inverse agonist) was Active.

As for `O=C1/C(=C/c2cn(Cc3ccc(Br)cc3)c3ncccc23)N2CCC1CC2`, the inhibition worked out at 74.2% in assay [1] (filed as inverse agonist) and 67.6% in assay [2] (filed as antagonist). Further, in assay [4], the Ratio Ki is 1.8. For the same compound, the outcome in assay [5] and in assay [8] (filed as inverse agonist) was Active. In addition, the figures for the inhibition constant (Ki) in assay [6] and in assay [7] were 625 nM and 1110 nM, respectively.

In the case of `O=C1/C(=C/c2cn(Cc3ccc(F)cc3)c3ncccc23)N2CCC1CC2`, the result in assay [9] and in [10] was Active. Besides, the inhibition was 87.6% in [1] and 100% in assay [2]. Moreover, the Ratio Ki in assay [4] amounted to 9.2. For the same compound, the Ki in [6] was 23.7 nM; in assay [7], 218 nM.

Consider `O=C1/C(=C/c2cn(CCN3CCOCC3)c3ncccc23)N2CCC1CC2`, for which the inhibition in assay [1] is 0%; in assay [2], 7.92%.

Turning to `O=C1/C(=C/c2cn(Cc3ccccc3)c3ncccc23)N2CCC1CC2`, the outcome in assay [11] and in assay [5] was Active. Besides, the inhibition was 15.1% in assay [1] and 79.9% in assay [2] (filed as antagonist). Also, in [4], the Ratio Ki was 26.3. Further, the result in [12], in [3], in [13] and in [8] was inactive. In addition, the figures for the Ki in assay [6] and in [7] were 110 nM and 2900 nM, respectively.

For `OC1/C(=C/c2cn(Cc3ccccc3)c3ncccc23)N2CCC1CC2` (racemic), the inhibition in assay [1] and in assay [2] was 0% throughout.

Regarding `O=C1/C(=C/c2cn(CCN3CCCC3)c3ncccc23)N2CCC1CC2`, the inhibition turned out to be 39.4% in assay [1] and 56.6% in assay [2].

Take `O=C1/C(=C/c2cn(Cc3ccc(Cl)cc3)c3ncccc23)N2CCC1CC2`: the inhibition in assay [1] (filed as inverse agonist) is 68.9%; in assay [2] (filed as inverse agonist), 74.8%. In addition, in assay [4], the Ratio Ki was 6.1. The result in [3] (filed as inverse agonist) and in assay [8] (filed as inverse agonist) was Active. Besides, the figures for the Ki in [6] and in assay [7] were 115 nM and 704 nM, respectively.

With `O=C1/C(=C/c2cn(Cc3cccc(C(F)(F)F)c3)c3ncccc23)N2CCC1CC2`, the values for the inhibition in assay [1] and in assay [2] were 42.5% and 56.7%, respectively.

Take `COc1ccc(Cn2cc(/C=C3/C(=O)C4CCN3CC4)c3cccnc32)cc1`: the figures for the inhibition in assay [1] and in [2] were 22.4% and 27.5%, respectively.

As for `Cc1c(C(=O)NN2CCCCC2)nn(-c2ccc(Cl)cc2Cl)c1-c1ccc(I)cc1`, the result in assay [8] (filed as inverse agonist) was Active.
